From ChEMBL document CHEMBL4732028, “Structural modifications that increase gut restriction of bile acid derivatives” (RSC Med Chem, 2021)
pEC50: −log10 of the molar value. Calls of active or inactive are those of the source. The calls are words filed in the database; no cut-off is given here.

What was measured:
[1] = target: T1, Vitamin D3 receptor (Homo sapiens) (UniProt P11473); experiment: Agonist activity at VDR (unknown origin)
T1 sequence (whole entry): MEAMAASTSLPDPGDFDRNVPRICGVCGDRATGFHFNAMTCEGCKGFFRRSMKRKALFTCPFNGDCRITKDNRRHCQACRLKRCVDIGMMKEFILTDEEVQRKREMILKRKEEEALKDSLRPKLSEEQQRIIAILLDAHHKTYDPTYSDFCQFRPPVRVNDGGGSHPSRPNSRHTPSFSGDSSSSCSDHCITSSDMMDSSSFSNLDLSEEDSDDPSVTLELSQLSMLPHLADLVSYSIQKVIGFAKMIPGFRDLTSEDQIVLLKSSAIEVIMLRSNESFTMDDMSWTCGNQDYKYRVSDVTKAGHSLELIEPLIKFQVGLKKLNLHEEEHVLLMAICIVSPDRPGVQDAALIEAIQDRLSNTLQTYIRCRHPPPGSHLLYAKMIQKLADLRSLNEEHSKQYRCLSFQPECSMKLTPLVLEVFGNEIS

[2] = Apparent permeability of the compound across apical to basolateral side in human Caco-2 cells; assay type: ADME, cell-based
[3] = AUC in C57BL/6 mouse at 5 mg/kg, po measured up to 120 mins by LC-MS/MS analysis; assay type: ADME, organism-based; design: route oral, dose 5 mg/kg, time <=120; conditions: in vivo
[4] = Drug recovery in C57BL/6 mouse feces at 5 mg/kg, po measured after 24 hrs by LC-MS/MS analysis; assay type: ADME, organism-based; conditions: read-out: Drug recovery
[5] = Apparent permeability of the compound across basolateral to apical side in human Caco-2 cells; assay type: ADME, cell-based
HEK293 = experiment: Cytotoxicity against human HEK293 cells at 10 uM; assay type: cell-based; conditions: hek293, 10 µM
[6] = target: T2, Bile acid receptor (Homo sapiens) (UniProt Q96RI1); experiment: Agonist activity at FXR (unknown origin)
T2 sequence (whole entry): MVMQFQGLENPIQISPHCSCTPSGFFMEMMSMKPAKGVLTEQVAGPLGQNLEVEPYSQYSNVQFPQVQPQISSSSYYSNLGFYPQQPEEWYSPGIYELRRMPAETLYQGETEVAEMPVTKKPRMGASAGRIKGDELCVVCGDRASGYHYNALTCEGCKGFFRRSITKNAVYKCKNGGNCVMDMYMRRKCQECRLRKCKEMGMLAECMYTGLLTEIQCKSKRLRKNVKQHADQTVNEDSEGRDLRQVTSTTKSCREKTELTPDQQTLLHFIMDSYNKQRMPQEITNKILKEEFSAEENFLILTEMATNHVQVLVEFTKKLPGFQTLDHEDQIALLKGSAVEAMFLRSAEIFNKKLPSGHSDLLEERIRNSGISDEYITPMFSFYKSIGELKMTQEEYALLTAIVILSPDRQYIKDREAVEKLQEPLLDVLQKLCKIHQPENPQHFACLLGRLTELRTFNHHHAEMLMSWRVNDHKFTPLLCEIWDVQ

[7] = target: T3, G-protein coupled bile acid receptor 1 (Homo sapiens, UniProt Q8TDU6); experiment: Agonist activity at recombinant human TGR5 expressed in CHO cells assessed as increase in cAMP accumulation after 30 mins by TR-FRET assay; assay type: functional, cell-based
T3 sequence (Q8TDU6 whole entry): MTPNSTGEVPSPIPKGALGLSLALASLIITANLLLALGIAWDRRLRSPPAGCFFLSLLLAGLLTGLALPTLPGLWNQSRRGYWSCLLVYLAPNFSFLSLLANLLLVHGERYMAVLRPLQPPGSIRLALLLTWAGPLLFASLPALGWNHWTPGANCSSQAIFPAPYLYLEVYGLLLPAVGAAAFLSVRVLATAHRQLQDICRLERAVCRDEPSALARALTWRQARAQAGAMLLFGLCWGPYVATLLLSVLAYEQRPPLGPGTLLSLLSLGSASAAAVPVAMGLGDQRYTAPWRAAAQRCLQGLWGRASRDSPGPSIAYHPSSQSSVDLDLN

Clostridioides difficile [8] = experiment: Inhibition of TCA-induced Clostridioides difficile RPRE2 spore germination at 200 uM measured once every minute for 20 mins by microplate reader analysis; assay type: functional
In short: (§1)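 Germination of C. difficile spores was induced with 2000 μM taurocholate (TCA), and test compound was added to inhibit it.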

Clostridioides difficile [9] = experiment: Inhibition of TCA-induced Clostridioides difficile RPRE2 spore germination at 50 uM measured once every minute for 20 mins by microplate reader analysis; assay type: functional; in short: as §1

SMILES	AUC at 2 h [3] [µg·h/mL]	dose excreted at 24 h [4] [%]	pEC50 [7]	also measured
CO[C@@H]1C[C@@H]2C[C@H](O)CC[C@]2(C)[C@H]2CC[C@]3(C)[C@@H]([C@H](C)CCc4nnc(C)o4)CC[C@H]3[C@H]12	25.7	7.1		Activity [1]: inactive; Papp A→B [2]: 2.7 nm/s; Papp B→A [5]: 1.2 nm/s; Activity (HEK293): Non-Toxic; Activity [6]: inactive
CO[C@@H]1C[C@@H]2C[C@H](O)CC[C@]2(C)[C@H]2CC[C@]3(C)[C@@H]([C@H](C)CCC(=O)N(CCCNC(=O)[C@H](O)[C@@H](O)[C@H](O)[C@H](O)CO)CCCNC(=O)[C@H](O)[C@@H](O)[C@H](O)[C@H](O)CO)CC[C@H]3[C@H]12			6.25	
CO[C@@H]1CC[C@@]2(C)[C@@H](C1)C[C@H](O)[C@@H]1[C@@H]2CC[C@]2(C)[C@@H]([C@H](C)CCC(=O)N3CCCC3)CC[C@@H]12	29.6	3		
CO[C@@H]1C[C@@H]2C[C@H](O)CC[C@]2(C)[C@H]2CC[C@]3(C)[C@@H]([C@H](C)CCC(=O)NC[C@H](O)[C@@H](O)[C@H](O)[C@H](O)CO)CC[C@H]3[C@H]12	1.52	11.7	7.48	inhibition (Clostridioides difficile [8]): inactive
CO[C@@H]1CC[C@@]2(C)[C@@H](C1)C[C@@H](O)[C@@H]1[C@@H]2CC[C@]2(C)[C@@H]([C@H](C)CCc3nn[nH]n3)CC[C@@H]12				inhibition (Clostridioides difficile [9]): Active
CO[C@@H]1CC[C@@]2(C)[C@@H](C1)C[C@H](OS(=O)(=O)[O-])[C@@H]1[C@@H]2CC[C@]2(C)[C@@H]([C@H](C)CCC(=O)N3CCCC3)CC[C@@H]12.[Na+]	14.3	29.1		inhibition (Clostridioides difficile [9]): Active
CO[C@@H]1C[C@@H]2C[C@H](O)CC[C@]2(C)[C@H]2CC[C@]3(C)[C@@H]([C@H](C)CCC(=O)N(C)C[C@H](O)[C@@H](O)[C@H](O)[C@H](O)CO)CC[C@H]3[C@H]12	1.25	39.7	7.21	inhibition (Clostridioides difficile [8]): inactive
CO[C@@H]1CC[C@@]2(C)[C@@H](C1)C[C@@H](O)[C@@H]1[C@@H]2CC[C@]2(C)[C@@H]([C@H](C)CCc3nnn[n-]3)CC[C@@H]12.[Na+]	37.7	7.7		
CO[C@@H]1CC[C@@]2(C)[C@@H](C1)C[C@@H](OS(=O)(=O)[O-])[C@@H]1[C@@H]2CC[C@]2(C)[C@@H]([C@H](C)CCc3nnn[n-]3)CC[C@@H]12.[Na+].[Na+]	4.84	89.1		inhibition (Clostridioides difficile [9]): Active
CO[C@@H]1C[C@@H]2C[C@H](O)CC[C@]2(C)[C@H]2CC[C@]3(C)[C@@H]([C@H](C)CCC(=O)O)CC[C@H]3[C@H]12			7.11	
Cc1nnc(CC[C@@H](C)[C@H]2CC[C@H]3[C@@H]4[C@H](O)C[C@@H]5C[C@H](O)CC[C@]5(C)[C@H]4CC[C@]23C)o1	45.8	0.5		Papp A→B [2]: 26 nm/s; Papp B→A [5]: 15 nm/s
